Test results: ChEMBL document CHEMBL1139170, “Synthesis of 3-[4'-(p-chlorophenyl)-thiazol-2'-yl]-2-[(substituted azetidinone/thiazolidinone)-aminomethyl]-6-bromoquinazolin-4-ones as anti-inflammatory agent” (Bioorg Med Chem, 2007)

Key:
Rattus norvegicus [1] = assay: Antiinflammatory activity against carrageenan-induced hind paw oedema in Charles foster rat assessed as inhibition of paw oedema at 50 mg/kg, po after 1 hr; type: functional; design: scale not given: the % may be the effect or the level left
Summary of the method: (§1)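 Charles-Foster albino rats of either sex, no pregnant females, 70–95 days old, 100–150 g. Oral dose of 25, 50 or 100 mg/kg given 1 h before carrageenan. Carrageenan was a fresh 1% suspension in 0.9% saline, 0.05 mL under the plantar aponeurosis of the right hind paw. Paw volume measured by plethysmometer before and 3 h after carrageenan. Result is percent inhibition of oedema.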

Mus musculus [2] = assay: Analgesic activity in Albino mouse assessed as number of acetic acid-induced writhing at 50 mg/kg, po after 30 min; type: functional
[3] = Acute toxicity in albino mouse assessed as percent mortality after 24 hrs; type: organism-based; settings: in vivo, read-out: ALD50
Rattus norvegicus [4] = assay: Antiinflammatory activity against carrageenan-induced hind paw oedema in Charles foster rat assessed as inhibition of paw oedema at 25 mg/kg, po after 1 hr; type: functional; design: scale not given: the % may be the effect or the level left; summary of the method: as §1
Rattus norvegicus [5] = assay: Antiinflammatory activity against carrageenan-induced hind paw oedema in Charles foster rat assessed as inhibition of paw oedema at 100 mg/kg, po after 1 hr; type: functional; design: scale not given: the % may be the effect or the level left; summary of the method: as §1
Mus musculus [6] = assay: Analgesic activity in Albino mouse assessed as number of acetic acid-induced writhing at 25 mg/kg, po after 30 min; type: functional
Mus musculus [7] = assay: Analgesic activity in Albino mouse assessed as number of acetic acid-induced writhing at 100 mg/kg, po after 30 min; type: functional
Rattus norvegicus [8] = organism: Rattus norvegicus; assay: Ulcerogenic activity in 24 hrs fasted Charles foster rat; type: functional
Summary of the method: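 Albino rats fasted 24 h, then given compound. Killed 8 h after dosing. Stomach and small intestine examined for hyperaemia, epithelial shedding, petechial or frank haemorrhage, and erosion or ulceration with or without perforation. Any one of these counted as ulcerogenic. Route reported as i.p. for the UD50.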

Structure (SMILES)	Activity (Rattus norvegicus [1])	Activity (Mus musculus [2])	LD50 at 24 h [3]	Activity (Rattus norvegicus [4])	Activity (Rattus norvegicus [5])	Activity (Mus musculus [6])	Activity (Mus musculus [7])	UD50 (Rattus norvegicus [8])
COc1ccc(C2SCC(=O)N2NCc2nc3ccc(Br)cc3c(=O)n2-c2nc(-c3ccc(Cl)cc3)cs2)cc1 (centres undefined)	36.11%	34.27%	> 1000 mg/kg	–	–	–	–	–
O=c1c2cc(Br)ccc2nc(CN/N=C/c2ccc(Cl)cc2)n1-c1nc(-c2ccc(Cl)cc2)cs1	25.12%	23.42%	> 1000 mg/kg	–	–	–	–	–
COc1ccccc1/C=N/NCc1nc2ccc(Br)cc2c(=O)n1-c1nc(-c2ccc(Cl)cc2)cs1	24.66%	22.18%	> 1000 mg/kg	–	–	–	–	–
O=c1c2cc(Br)ccc2nc(CN/N=C/c2ccc(O)cc2)n1-c1nc(-c2ccc(Cl)cc2)cs1	20.23%	18.96%	> 1000 mg/kg	–	–	–	–	–
Cc1ccc(/C=N/NCc2nc3ccc(Br)cc3c(=O)n2-c2nc(-c3ccc(Cl)cc3)cs2)cc1	19.14%	18.52%	> 1000 mg/kg	–	–	–	–	–
O=c1c2cc(Br)ccc2nc(CN/N=C/c2ccccc2Cl)n1-c1nc(-c2ccc(Cl)cc2)cs1	26.44%	24.68%	> 1000 mg/kg	–	–	–	–	–
COc1ccccc1C1C(Cl)C(=O)N1NCc1nc2ccc(Br)cc2c(=O)n1-c1nc(-c2ccc(Cl)cc2)cs1 (centres undefined)	32.45%	31.89%	> 1000 mg/kg	–	–	–	–	–
COc1ccc(C2C(Cl)C(=O)N2NCc2nc3ccc(Br)cc3c(=O)n2-c2nc(-c3ccc(Cl)cc3)cs2)cc1 (centres undefined)	31.67%	30.67%	> 1000 mg/kg	–	–	–	–	–
O=C1C(Cl)C(c2ccc(O)cc2)N1NCc1nc2ccc(Br)cc2c(=O)n1-c1nc(-c2ccc(Cl)cc2)cs1 (centres undefined)	30.65%	29.92%	> 1000 mg/kg	–	–	–	–	–
Cc1ccc(C2C(Cl)C(=O)N2NCc2nc3ccc(Br)cc3c(=O)n2-c2nc(-c3ccc(Cl)cc3)cs2)cc1 (centres undefined)	29.88%	29.12%	> 1000 mg/kg	–	–	–	–	–
O=C1CSC(c2ccccc2Cl)N1NCc1nc2ccc(Br)cc2c(=O)n1-c1nc(-c2ccc(Cl)cc2)cs1 (centres undefined)	38.35%	37.36%	> 1000 mg/kg	17.84%	67.45%	14.22%	61.12%	195.6 mg/kg
COc1ccccc1C1SCC(=O)N1NCc1nc2ccc(Br)cc2c(=O)n1-c1nc(-c2ccc(Cl)cc2)cs1 (centres undefined)	36.98%	35.43%	> 1000 mg/kg	–	–	–	–	–
O=C1CSC(c2ccc(Cl)cc2)N1NCc1nc2ccc(Br)cc2c(=O)n1-c1nc(-c2ccc(Cl)cc2)cs1 (centres undefined)	37.06%	36.26%	> 1000 mg/kg	–	–	–	–	–
O=C1C(Cl)C(c2ccc(Cl)cc2)N1NCc1nc2ccc(Br)cc2c(=O)n1-c1nc(-c2ccc(Cl)cc2)cs1 (centres undefined)	33.07%	32.62%	> 1000 mg/kg	–	–	–	–	–
COc1ccc(/C=N/NCc2nc3ccc(Br)cc3c(=O)n2-c2nc(-c3ccc(Cl)cc3)cs2)cc1	23.29%	21.69%	> 1000 mg/kg	–	–	–	–	–
CN(C)c1ccc(/C=N/NCc2nc3ccc(Br)cc3c(=O)n2-c2nc(-c3ccc(Cl)cc3)cs2)cc1	17.88%	16.84%	> 1000 mg/kg	–	–	–	–	–
O=c1c2cc(Br)ccc2nc(CN/N=C/c2ccccc2)n1-c1nc(-c2ccc(Cl)cc2)cs1	18.75%	17.12%	> 1000 mg/kg	–	–	–	–	–
O=C1C(Cl)C(c2ccccc2Cl)N1NCc1nc2ccc(Br)cc2c(=O)n1-c1nc(-c2ccc(Cl)cc2)cs1 (centres undefined)	34.21%	34.11%	> 1000 mg/kg	–	–	–	–	–
CN(C)c1ccc(C2C(Cl)C(=O)N2NCc2nc3ccc(Br)cc3c(=O)n2-c2nc(-c3ccc(Cl)cc3)cs2)cc1 (centres undefined)	28.55%	27.35%	> 1000 mg/kg	–	–	–	–	–
O=C1CSC(c2ccccc2)N1NCc1nc2ccc(Br)cc2c(=O)n1-c1nc(-c2ccc(Cl)cc2)cs1 (centres undefined)	33.88%	32.45%	> 1000 mg/kg	–	–	–	–	–
O=C1CSC(c2ccc(O)cc2)N1NCc1nc2ccc(Br)cc2c(=O)n1-c1nc(-c2ccc(Cl)cc2)cs1 (centres undefined)	35.13%	33%	> 1000 mg/kg	–	–	–	–	–
Cc1ccc(C2SCC(=O)N2NCc2nc3ccc(Br)cc3c(=O)n2-c2nc(-c3ccc(Cl)cc3)cs2)cc1 (centres undefined)	34.25%	32.87%	> 1000 mg/kg	–	–	–	–	–
O=C1C(Cl)C(c2ccccc2)N1NCc1nc2ccc(Br)cc2c(=O)n1-c1nc(-c2ccc(Cl)cc2)cs1 (centres undefined)	29.16%	28.59%	> 1000 mg/kg	–	–	–	–	–
CN(C)c1ccc(C2SCC(=O)N2NCc2nc3ccc(Br)cc3c(=O)n2-c2nc(-c3ccc(Cl)cc3)cs2)cc1 (centres undefined)	32.89%	28.76%	> 1000 mg/kg	–	–	–	–	–
CCCCC1C(=O)N(c2ccccc2)N(c2ccccc2)C1=O [PHENYLBUTAZONE]	38.9%	36.5%	–	18.46%	66.58%	16.3%	60.23%	66.6 mg/kg
